Series [1] in a line: Binding affinity to 5'-FAM/3'-TAMRA labeled c-MYC 22-mer G-quadruplex DNA (unknown origin) assessed as change in melting temperature at 4 uM after 12 hrs by TR-FRET assay. In outline: (§1)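 Dual-labeled FAM/TAMRA oligos diluted to 800 nM in 60 mM potassium cacodylate (pH 7.2), annealed 10 min at 85 °C and cooled to room temperature. Mixed 1:1 with ligand at […] in the same buffer. Equilibrated at least 12 h at 4 °C. ΔT1/2 taken as melting temperature with minus without ligand, in triplicate, averaged.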

A short description of series [2]: Binding affinity to 5'-FAM/3'-TAMRA labeled F21T 21-mer G-quadruplex DNA (unknown origin) assessed as change in melting temperature at 4 uM after 12 hrs by TR-FRET assay. The essentials: as §1
Series [3] can be described thus: Binding affinity to 5'-FAM/3'-TAMRA labeled c-kit2 26-mer G-quadruplex DNA (unknown origin) assessed as change in melting temperature at 4 uM after 12 hrs by TR-FRET assay. The essentials:
as §1

Series [4] in a line: Binding affinity to 5'-FAM/3'-TAMRA labeled k-RAS21R 21-mer G-quadruplex DNA (unknown origin) assessed as change in melting temperature at 4 uM after 12 hrs by TR-FRET assay. In outline:
as §1

Series [5] is described as follows: Binding affinity to 5'-FAM/3'-TAMRA labeled 26-mer duplex DNA (unknown origin) assessed as change in melting temperature at 4 uM after 12 hrs by TR-FRET assay.
Series [6] in a line: Antiproliferative activity against human OVCAR3 cells after 72 hrs by WST-1 assay. To be noted: OVCAR-3, 72 h. The class given is functional. In outline: (§2)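 Cells seeded in 96-well plates the afternoon before treatment, at numbers keeping them in log-phase growth; about 18 h later, compounds semi-serially diluted in DMSO then growth medium and added. Incubation 72 h, then WST-1 added and plates read after 4 more hours at 37 °C. GI50 derived from curve fits; viability expressed relative to DMSO control.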

A short description of series [7]: Antiproliferative activity against human PC3 cells after 72 hrs by WST-1 assay. Conditions: PC-3, 72 h. The class given is functional. In outline: as §2
In series [8] the test system is MDA-MB-231. The experiment in a line: Antiproliferative activity against human MDA-MB-231 cells after 72 hrs by WST-1 assay. The series is classed as functional. Conditions: MDA-MB-231, 72 h. The essentials:
as §2

Series [9] in a line: Antiproliferative activity against human OVCAR3 cells assessed as cell viability at 20 uM after 72 hrs by WST-1 assay relative to control. The class given is functional. To be noted: OVCAR-3, 72 h, read-out: Activity. The essentials:
as §2

Series [10] can be described thus: Antiproliferative activity against human PC3 cells assessed as cell viability at 20 uM after 72 hrs by WST-1 assay relative to control. The class given is functional. To be noted: PC-3, 72 h, read-out: Activity. The essentials:
as §2

Series [11] relates to MDA-MB-231. The experiment in a line: Antiproliferative activity against human MDA-MB-231 cells assessed as cell viability at 20 uM after 72 hrs by WST-1 assay relative to control. The class given is functional. Conditions: MDA-MB-231, 72 h, read-out: Activity. In outline: as §2
Series [12] in a line: Antiproliferative activity against human bone marrow cells after 72 hrs by WST-1 assay. The class given is cell-based, Bone marrow cell. In outline: (§3)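 Cells seeded the afternoon before treatment at densities giving log-phase growth; about 18 h later compounds, semi-serially diluted in DMSO then growth medium, were added. After 72 h WST-1 was added, with a further 4 h at 37 °C before plate reading. GI50 values were calculated from the curves. NBM was grown in RPMI; MCR5A was handled per ATCC.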

The nature of series [13]: Antiproliferative activity against human MCR5A cells after 72 hrs by WST-1 assay. The series is classed as cell-based. The essentials:
as §3

Series [14] in a line: Binding affinity to 5'-FAM/3'-TAMRA labeled c-MYC 22-mer G-quadruplex DNA (unknown origin) at 4 uM in presence of 26-mer duplex DNA by TR-FRET assay.
Series [15] is described as follows: Binding affinity to wild type c-MYC 24-mer G-quadruplex DNA (unknown origin) at 4:1 ligand:DNA molar ratio by isothermal titration calorimetry.

Calls of active or inactive are those of the source. No cut-off for these calls is given here.

As to `C#Cc1ccc(N/N=N/c2ccc(C(=N)N)cc2)cc1`, the thermal shift (ΔTm) was 6.6 °C in series [1]; < 5 °C in [2]; 5.3 °C in series [3]; 4.2 °C in series [4]; < 5 °C in series [5]. In addition, the GI50 came to 11.8 µM in series [6], 22.5 µM in series [7] and 30.2 µM in the series with MDA-MB-231 [8].

`N#Cc1cccc(N/N=N/c2ccc(C(=N)N)cc2)c1`: the thermal shift (ΔTm) in series [1] is 6.2 °C; in [2], < 5 °C; in series [3], 6.22 °C; in series [4], 2.2 °C; in series [5], < 5 °C. The viability at 20 µM (in [9]; in [10]; with MDA-MB-231 [11]) was ≥ 75% in each case.

As to `N=C(N)c1ccc(N)cc1`, the viability at 20 µM (in [9]; in series [10]; in the series on MDA-MB-231 [11]) was ≥ 75% each time.

With `C[n+]1ccc(-c2c3nc(c(-c4cc[n+](C)cc4)c4ccc([nH]4)c(-c4cc[n+](C)cc4)c4nc(c(-c5cc[n+](C)cc5)c5ccc2[nH]5)C=C4)C=C3)cc1`, the GI50 is 14.6 µM in series [6], 14 µM in [7] and 14.3 µM in the series with MDA-MB-231 [8]. The results for the 50% growth inhibitory concentration (GI50) at 72 h in series [12] and in [13] were 16.8 µM and 15.2 µM, respectively.

As for `N=C(N)c1ccc(/N=N/Nc2cccc(C#Cc3ccccn3)c2)cc1`, in series [14], the result was inactive. Further, the ΔTm in series [1] was 9.7 °C; in series [2], 7.3 °C; in [3], 8.04 °C; in series [4] it was 13.2 °C; in series [5], < 5 °C. Further, the GI50 is 10.7 µM in series [6], 10.4 µM in series [7] and 14.4 µM with MDA-MB-231 [8].

In the case of `N=C(N)c1ccc(/N=N/Nc2ccccc2C#Cc2ccccc2)cc1`, the outcome in [14] was inactive. In addition, the ΔTm in [1] was 6.4 °C; in series [2], < 5 °C; in [3] it was 5.12 °C; in series [4] it was 1.8 °C; in series [5], < 5 °C. Also, the figures for the GI50 (in series [6]; in [7]; in the series on MDA-MB-231 [8]) were 8.1 µM, 5.3 µM and 5.1 µM, respectively.

For `N=C(N)c1ccc(/N=N/Nc2ccccc2)cc1`, the thermal shift (ΔTm) in series [1] is 7.1 °C; in series [2] it was < 5 °C; in series [3], 6.4 °C; in series [4] it was 6.4 °C; in [5], < 5 °C. The viability at 20 µM (in series [9]; in series [10]; in the series on MDA-MB-231 [11]) was ≥ 75% each time.

Take `C#Cc1cccc(N/N=N/c2ccc(C(=N)N)cc2)c1`: the result in [15] was Active. For the same compound, the ΔTm in series [1] was 8.2 °C; in series [2], < 5 °C; in series [3] it was 5.48 °C; in series [4], 7.1 °C; in [5], < 5 °C. Moreover, the figures for the GI50 (in [6]; in series [7]; in the series on MDA-MB-231 [8]) were 16.8 µM, 18 µM and 20.5 µM, respectively.

`Nc1cccc(C#Cc2ccc(F)cc2)c1`: the viability at 20 µM (in [9]; in series [10]; with MDA-MB-231 [11]) was ≥ 75% each time.

Turning to `N=C(N)c1ccc(/N=N/Nc2cccc(-c3ccccc3)c2)cc1`, the ΔTm was 8.8 °C in series [1]; < 5 °C in [2]; 5.48 °C in series [3]; 15 °C in series [4]; < 5 °C in series [5]. For the same compound, the viability at 20 µM (in [9]; in series [10]; in the series on MDA-MB-231 [11]) was ≥ 75% in each case.

`N=C(N)c1ccc(/N=N/Nc2cccc(C#Cc3ccccc3)c2)cc1`: in series [14], the outcome was inactive. Moreover, the ΔTm in series [1] is 7.1 °C; in [2], < 5 °C; in series [3] it was 6.4 °C; in [4], 3.7 °C; in series [5], < 5 °C. Also, the GI50 in [6] was determined as 6.5 µM; in series [7] it was 5.8 µM; in the series on MDA-MB-231 [8], 9.5 µM.

Consider `C#Cc1ccccc1N/N=N/c1ccc(C(=N)N)cc1`, for which, in series [15], the result was Active. Further, the shift in melting temperature (ΔTm) in [1] is 7 °C; in [2], < 5 °C; in [3] it was 7.68 °C; in series [4], 4.2 °C; in series [5], < 5 °C. Moreover, the GI50 in [6] is > 25 µM; in [7], > 50 µM; in the series with MDA-MB-231 [8] it was 23.2 µM.

Regarding `N=C(N)c1ccc(/N=N/Nc2ccncc2)cc1`, in series [14], the outcome was inactive. Further, the ΔTm was 6.1 °C in series [1]; < 5 °C in [2]; 6.58 °C in series [3]; 4.3 °C in series [4]; < 5 °C in series [5]. For the same compound, the viability at 20 µM (in series [9]; in series [10]; with MDA-MB-231 [11]) was ≥ 75% each time.

With `COc1ccc(C#Cc2cccc(N/N=N/c3ccc(C(=N)N)cc3)c2)cc1`, the outcome in [14] was inactive. Moreover, the ΔTm was 7.3 °C in series [1]; < 5 °C in series [2]; 5.48 °C in [3]; 2.6 °C in series [4]; < 5 °C in series [5]. Moreover, the results for the GI50 (in [6]; in series [7]; in the series with MDA-MB-231 [8]) were 5.2 µM, 5 µM and 5.5 µM, respectively.

Take `N#Cc1ccc(N/N=N/c2ccc(C(=N)N)cc2)cc1`: the ΔTm was 9.7 °C in [1]; 5.1 °C in series [2]; 5.3 °C in series [3]; 8.2 °C in series [4]; < 5 °C in series [5]. The viability at 20 µM (in series [9]; in series [10]; in the series with MDA-MB-231 [11]) was ≥ 75% throughout.

Source of the values: ChEMBL document CHEMBL3826936, “Alkyne-substituted diminazene as G-quadruplex binders with anticancer activities” (Eur J Med Chem, 2016).
